Laboratory results as given in ChEMBL document CHEMBL1156736, “Multidentate small-molecule inhibitors of vaccinia H1-related (VHR) phosphatase decrease proliferation of cervix cancer cells” (J Med Chem, 2009).
Activity calls are given as the source filed them. The rule behind the calls is not given here.

Key:
[1] = target: T1, Dual specificity protein phosphatase 3 (Homo sapiens, UniProt P51452); assay: Inhibition of recombinant vaccina H1-related phosphatase expressed in Escherichia coli by Michaelis-Menten kinetic studies
How it was run: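 E. coli-expressed VHR (GST-fusion, thrombin-cleaved, gel-filtered) preincubated 10 min with several fixed inhibitor concentrations in Bis-Tris pH 6.0 buffer with DTT and 5% DMSO; started with pNPP at 0.2–10 Km; initial rates at 404 nm, no-enzyme corrected; Ki and mode by nonlinear fit to competitive, uncompetitive or mixed models, compared by AICc.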

[2] = target: T1, Dual specificity protein phosphatase 3; assay: Inhibition of recombinant vaccina H1-related phosphatase
[3] = target: T2, Dual specificity protein phosphatase 1 (Homo sapiens, UniProt P28562); assay: Inhibition of recombinant MKP1
T2 sequence (P28562 whole entry): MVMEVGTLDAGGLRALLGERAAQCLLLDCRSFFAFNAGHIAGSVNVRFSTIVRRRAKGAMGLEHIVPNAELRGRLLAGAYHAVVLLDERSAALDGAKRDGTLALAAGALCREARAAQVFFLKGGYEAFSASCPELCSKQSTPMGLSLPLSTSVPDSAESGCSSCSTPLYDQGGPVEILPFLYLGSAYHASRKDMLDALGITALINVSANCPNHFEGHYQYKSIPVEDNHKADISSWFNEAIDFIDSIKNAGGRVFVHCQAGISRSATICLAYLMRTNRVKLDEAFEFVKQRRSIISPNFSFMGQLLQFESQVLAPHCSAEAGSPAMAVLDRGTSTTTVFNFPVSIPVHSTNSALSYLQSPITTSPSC

[4] = target: T3, M-phase inducer phosphatase 1 (Homo sapiens, UniProt P30304); assay: Inhibition of recombinant Cdc25a
T3 sequence (P30304 whole entry): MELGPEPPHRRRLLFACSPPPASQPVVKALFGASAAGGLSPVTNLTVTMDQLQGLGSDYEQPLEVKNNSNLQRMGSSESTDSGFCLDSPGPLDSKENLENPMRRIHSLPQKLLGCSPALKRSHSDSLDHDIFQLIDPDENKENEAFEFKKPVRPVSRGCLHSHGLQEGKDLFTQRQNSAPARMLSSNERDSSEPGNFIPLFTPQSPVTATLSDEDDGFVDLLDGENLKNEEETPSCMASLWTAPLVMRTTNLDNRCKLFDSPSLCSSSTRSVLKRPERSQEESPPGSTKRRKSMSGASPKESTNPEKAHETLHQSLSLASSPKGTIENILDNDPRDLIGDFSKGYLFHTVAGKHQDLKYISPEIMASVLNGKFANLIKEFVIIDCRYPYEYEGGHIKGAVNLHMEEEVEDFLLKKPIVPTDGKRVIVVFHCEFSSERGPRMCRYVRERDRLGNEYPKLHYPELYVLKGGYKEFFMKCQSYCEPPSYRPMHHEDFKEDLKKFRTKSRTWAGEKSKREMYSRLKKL

[5] = target: T4, Tyrosine-protein phosphatase non-receptor type 7 (Homo sapiens, UniProt P35236); assay: Inhibition of recombinant HePTP
T4 sequence (P35236 whole entry): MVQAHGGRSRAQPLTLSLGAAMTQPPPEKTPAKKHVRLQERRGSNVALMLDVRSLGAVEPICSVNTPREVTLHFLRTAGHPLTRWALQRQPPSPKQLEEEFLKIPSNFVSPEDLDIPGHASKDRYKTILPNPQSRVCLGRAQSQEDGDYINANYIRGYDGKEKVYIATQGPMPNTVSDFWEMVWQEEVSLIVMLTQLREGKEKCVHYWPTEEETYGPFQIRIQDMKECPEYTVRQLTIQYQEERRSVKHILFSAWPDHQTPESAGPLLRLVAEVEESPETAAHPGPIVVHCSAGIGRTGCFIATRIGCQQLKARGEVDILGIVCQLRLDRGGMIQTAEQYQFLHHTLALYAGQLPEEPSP

[6] = target: T5, Receptor-type tyrosine-protein phosphatase C (Homo sapiens, UniProt P08575); assay: Inhibition of recombinant CD45
T5 sequence (P08575 whole entry): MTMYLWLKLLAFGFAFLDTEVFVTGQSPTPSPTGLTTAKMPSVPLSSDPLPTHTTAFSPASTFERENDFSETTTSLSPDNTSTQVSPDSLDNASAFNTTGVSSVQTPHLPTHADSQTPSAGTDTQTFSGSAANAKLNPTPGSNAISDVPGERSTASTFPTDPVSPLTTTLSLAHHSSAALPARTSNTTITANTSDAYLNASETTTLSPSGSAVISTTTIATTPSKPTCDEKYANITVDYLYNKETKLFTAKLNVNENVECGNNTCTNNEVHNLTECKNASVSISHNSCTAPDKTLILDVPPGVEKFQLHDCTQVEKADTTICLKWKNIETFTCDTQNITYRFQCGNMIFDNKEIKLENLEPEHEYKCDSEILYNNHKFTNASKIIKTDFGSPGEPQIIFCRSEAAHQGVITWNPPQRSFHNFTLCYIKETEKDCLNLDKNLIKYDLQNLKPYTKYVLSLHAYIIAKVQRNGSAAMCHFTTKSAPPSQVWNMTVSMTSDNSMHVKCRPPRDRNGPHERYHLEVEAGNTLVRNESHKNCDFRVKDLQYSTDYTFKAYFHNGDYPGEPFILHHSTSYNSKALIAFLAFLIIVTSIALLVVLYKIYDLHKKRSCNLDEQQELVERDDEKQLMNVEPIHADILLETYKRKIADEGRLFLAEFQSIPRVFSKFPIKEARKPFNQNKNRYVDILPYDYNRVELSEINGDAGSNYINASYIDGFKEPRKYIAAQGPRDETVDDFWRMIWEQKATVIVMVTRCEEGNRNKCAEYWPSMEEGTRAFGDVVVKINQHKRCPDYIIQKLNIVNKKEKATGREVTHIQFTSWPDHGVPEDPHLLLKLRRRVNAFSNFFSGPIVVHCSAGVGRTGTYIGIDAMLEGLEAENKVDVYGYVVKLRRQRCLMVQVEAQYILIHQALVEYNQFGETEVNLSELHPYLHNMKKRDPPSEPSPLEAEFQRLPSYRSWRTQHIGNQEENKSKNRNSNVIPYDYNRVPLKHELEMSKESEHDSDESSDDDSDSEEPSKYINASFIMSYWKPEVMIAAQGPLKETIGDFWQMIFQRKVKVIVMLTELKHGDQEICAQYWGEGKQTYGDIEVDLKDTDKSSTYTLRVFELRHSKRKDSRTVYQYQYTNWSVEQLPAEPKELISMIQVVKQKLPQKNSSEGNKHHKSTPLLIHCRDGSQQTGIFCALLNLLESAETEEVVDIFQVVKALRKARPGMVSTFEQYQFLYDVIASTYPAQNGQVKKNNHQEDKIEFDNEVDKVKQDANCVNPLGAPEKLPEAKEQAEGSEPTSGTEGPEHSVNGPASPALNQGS

[7] = target: T6, Tyrosine-protein phosphatase non-receptor type 1 (Homo sapiens, UniProt P18031); assay: Inhibition of recombinant PTP1B
T6 sequence (P18031 whole entry): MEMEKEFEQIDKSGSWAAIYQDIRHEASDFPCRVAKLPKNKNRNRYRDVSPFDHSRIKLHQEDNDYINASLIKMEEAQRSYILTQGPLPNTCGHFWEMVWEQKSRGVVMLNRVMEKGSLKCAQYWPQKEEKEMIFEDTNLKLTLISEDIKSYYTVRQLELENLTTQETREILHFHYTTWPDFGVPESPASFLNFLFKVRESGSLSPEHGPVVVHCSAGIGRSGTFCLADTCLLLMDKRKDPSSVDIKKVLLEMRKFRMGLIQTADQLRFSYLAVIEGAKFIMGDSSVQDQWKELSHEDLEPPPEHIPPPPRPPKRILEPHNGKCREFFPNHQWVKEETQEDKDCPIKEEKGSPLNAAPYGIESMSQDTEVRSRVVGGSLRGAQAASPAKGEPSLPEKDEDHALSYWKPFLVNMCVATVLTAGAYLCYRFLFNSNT

[8] = system: HeLa; assay: Antiproliferative activity against human HeLa cells at 20 uM after 24 hrs by Trypan blue assay; format: functional
How it was run: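 10^5 cells (HeLa in DMEM/10% FCS; primary normal keratinocytes from hysterectomy tissue, trypsin-EDTA dispersed, in K-SFM with EGF, pituitary hormone) treated 24 h with 20 μM inhibitor or DMSO; trypsinized and counted with trypan blue in a counting chamber; cell numbers as percentage of DMSO control; mean ± SD, three independent experiments.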

[9] = system: HeLa; assay: Antiproliferative activity against human HeLa cells at 20 uM after 24 hrs by [3H]thymidine incorporation assay relative to control; format: functional
How it was run: (§1)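 5×10^4 cells in DMEM complete medium exposed 24 h to 20 μM inhibitor or DMSO vehicle; [3H]thymidine ([…]) added for final 4 h, cells harvested onto glass fiber filters, radioactivity by scintillation counting; expressed relative to DMSO control; mean ± SD of three independent experiments.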

[10] = system: Ca-Ski; assay: Antiproliferative activity against human CaSki cells at 20 uM after 24 hrs by [3H]thymidine incorporation assay relative to control; format: functional; how it was run: as §1
[11] = system: HeLa; assay: Induction of apoptosis in human HeLa cells assessed as apoptotic cells at 20 uM after 24 hrs by annexin V/propidium iodide based flow cytometry; format: functional, cell-based
How it was run: (§2)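 10^5 cells in DMEM/10% FCS incubated 24 h with 20 μM inhibitor or DMSO, trypsinized; half of cells stained with AnnexinV-FITC and propidium iodide, analysed by flow cytometry; live cells taken as AnnexinV- and PI-negative; mean ± SD from three independent experiments.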

[12] = system: Ca-Ski; assay: Induction of apoptosis in human CaSki cells assessed as apoptotic cells at 20 uM after 24 hrs by annexin V/propidium iodide based flow cytometry; format: functional, cell-based; how it was run: as §2

T1 sequence (P51452 whole entry, the tested form may be a part): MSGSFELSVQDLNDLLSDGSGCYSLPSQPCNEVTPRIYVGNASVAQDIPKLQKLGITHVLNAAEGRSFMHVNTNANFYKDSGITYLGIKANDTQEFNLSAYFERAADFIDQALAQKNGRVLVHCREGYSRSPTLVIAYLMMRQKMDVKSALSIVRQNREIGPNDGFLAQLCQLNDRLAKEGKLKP

O=C1C(Cl)=C/C(=N\S(=O)(=O)c2ccc(Cl)cc2)C(Cl)=C1Cl
Ki [1]: 13400 nM

O=C1/C(=C/c2cn(-c3ccccc3)nc2-c2ccc(S(=O)(=O)N3CCOCC3)cc2)SC(=S)N1CCS(=O)(=O)O
IC50 [2]: 2400 nM

COc1ccc(N2C(=O)/C(=C/c3ccc(I)o3)C(=O)NC2=S)cc1 (mixture of isomers)
Ki [1]: 4440 nM

CC1=C(C#N)c2nc(N)c(C#N)c(C)c2/C1=C/c1ccc(-c2ccc(C(=O)O)c(Cl)c2)o1
Ki [1]: 3870 nM

C=CCN1C(=O)/C(=C\C=C\c2ccco2)C(=O)NC1=S (mixture of isomers)
Ki [1]: 15800 nM

O=C1NC(=S)N(c2ccc(F)cc2)C(=O)/C1=C/c1ccc(Br)o1
Ki [1]: 12100 nM

COc1ccc(-c2nn(-c3ccccc3)cc2/C=C2\SC(=S)N(CCS(=O)(=O)O)C2=O)cc1
IC50 [2]: 1800 nM

S=C(Nc1ccc2c(c1)oc1ccccc12)Nc1cccc2ccccc12
Ki [1]: 2940 nM

O=C1NC(=S)/C(=C/c2ccc(-c3ccc([N+](=O)[O-])cc3)o2)S1
Ki [1]: 1860 nM

O=C1/C(=C/c2cn(-c3ccccc3)nc2-c2ccc(Cl)cc2)SC(=S)N1CCS(=O)(=O)O
IC50 [2]: 1800 nM

O=C1/C(=C/c2cn(-c3ccccc3)nc2-c2ccc(OCc3ccccc3F)cc2)SC(=S)N1CCS(=O)(=O)O
IC50 [3]: 520 nM
IC50 [4]: 2800 nM
IC50 [5]: 870 nM
IC50 [6]: 500 nM
IC50 [7]: 420 nM
Activity [8]: >50%
Activity [9]: 58%
Activity [10]: 74%
Activity [11]: inactive
Activity [12]: inactive

O=C1c2cccc3c4ccccc4n(c23)C(=O)C1(O)O
Ki [1]: 13800 nM

O=C1/C(=C/c2cn(-c3ccccc3)nc2-c2ccc(OCc3ccccc3Cl)cc2)SC(=S)N1CCS(=O)(=O)O
IC50 [3]: 470 nM
IC50 [4]: 3400 nM
IC50 [5]: 1200 nM
IC50 [6]: 300 nM
IC50 [7]: 590 nM
IC50 [2]: 71 nM
Activity [8]: Active
Activity [9]: <=30%
Activity [10]: >50%
Activity [11]: inactive
Activity [12]: inactive

O=C1/C(=C/c2ccc(-c3cccc(Cl)c3)o2)SC(=S)N1CCS(=O)(=O)O
Ki [1]: 3130 nM

Cc1ccc(-c2nn(-c3ccccc3)cc2/C=C2\SC(=S)N(CCS(=O)(=O)O)C2=O)cc1
IC50 [2]: 3100 nM

O=C(/C=C/c1ccco1)/C=C/c1ccc(-c2ccc(Cl)c(Cl)c2)o1
Ki [1]: 15900 nM

O=C(/C=C/c1ccc(-c2ccccc2[N+](=O)[O-])o1)Nc1ccc(-c2nc3ccccc3o2)cc1
Ki [1]: 1760 nM

O=C1/C(=C/c2cn(-c3ccccc3)nc2-c2ccc(S(=O)(=O)N3CCCCC3)cc2)SC(=S)N1CCS(=O)(=O)O
IC50 [3]: 2800 nM
IC50 [4]: > 10000 nM
IC50 [5]: 2400 nM
IC50 [6]: 1800 nM
IC50 [7]: 2200 nM
Activity [8]: Active
Activity [9]: <=30%
Activity [10]: >50%

O=C(O)C(Cc1ccccc1)N1C(=O)/C(=C/C=C/c2ccccc2)SC1=S (stereo not drawn)
Ki [1]: 2010 nM

CCOC(=O)c1[nH]nc2c1C(=O)N(c1ccc(Br)cc1)C2=O
Ki [1]: 2640 nM

COc1ccc(OC)c2c1C(=O)c1ccccc1C2=O [1,4-DIMETHOXYANTHRAQUINONE]
Ki [1]: 3070 nM

O=C1NC(=O)N(c2cccc(Br)c2)C(=O)/C1=C/c1ccc(-c2ccc(C(=O)O)cc2)o1 (mixture of isomers)
Ki [1]: 16200 nM

Cc1ccc(C)n1-c1ccc(SCC(=O)O)cc1
Ki [1]: 2090 nM

O=C1/C(=C/c2cn(-c3ccccc3)nc2-c2ccc(OCc3ccccc3)cc2)SC(=S)N1CCS(=O)(=O)O
IC50 [5]: 1500 nM
IC50 [7]: 1800 nM
Activity [8]: Active
Activity [9]: <=30%
Activity [10]: >50%

Cc1ccc(C)n1-c1ccc(C(=O)O)c(O)c1
Ki [1]: 12800 nM

O=C(O)c1cccc(-c2ccc(/C=N/Nc3ccc([N+](=O)[O-])cn3)o2)c1
Ki [1]: 13800 nM

O=C1NC(=S)N(c2cccc(Cl)c2)C(=O)/C1=C\c1ccc[nH]1 (mixture of isomers)
Ki [1]: 3490 nM

Cc1cc(Br)c(-c2ccc(/C=C3\NC(=S)NC3=O)o2)cc1C
Ki [1]: 3190 nM
